Experimental data taken from ChEMBL document CHEMBL1649480, “Farnesol-induced apoptosis in Candida albicans” (2009).
Calls of active or inactive are those of the source.

Tests used:
[1] = system: Candida albicans; test: Antiproliferative activity against Candida albicans SC5314 assessed as cell killing at 10 uM after 24 hrs by MTS assay; assay type: functional
In short: (§1)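 SC5314 grown overnight in YNB (pH 7.0) with 50 mM glucose at 30°C, 120 rpm, washed in PBS. Suspensions at 1 × 10⁷ cells/ml exposed to farnesol at final 0, 10, 40, 100, 200, 300 μM for 24 h at 30°C with shaking, with methanol vehicle controls. MTS reagent added for 4 h at 37°C, A490 read, and % killed cells calculated.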

[2] = system: Candida albicans; test: Antiproliferative activity against Candida albicans SC5314 assessed as cell killing after 24 hrs by MTS assay; assay type: functional; in short: as §1
[3] = system: Candida albicans; test: Downregulation of Putative stress response protein expression in Candida albicans SC5314 at 40 uM after 24 hrs by MALDI-TOF MS; assay type: functional, organism-based
In short: (§2)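 Overnight YNB-glucose SC5314 culture, PBS-washed, adjusted to OD600 0.1 and treated 24 h with 40 or 200 μM farnesol (methanol in controls). Proteomes were compared with untreated cells by 2D SDS-PAGE and MALDI-TOF MS, searched against NCBI nonredundant database. Spots were counted as changed at ≥1.5-fold in three independent experiments.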

[4] = system: Candida albicans; test: Downregulation of Translational elongation factor 1 expression in Candida albicans SC5314 at 40 uM after 24 hrs by MALDI-TOF MS; assay type: functional, organism-based; in short: as §2
[5] = system: Candida albicans; test: Downregulation of Riboflavin synthase expression in Candida albicans SC5314 at 40 uM after 24 hrs by MALDI-TOF MS; assay type: functional, organism-based; in short: as §2
[6] = system: Candida albicans; test: Downregulation of G-beta-like protein expression in Candida albicans SC5314 at 40 uM after 24 hrs by MALDI-TOF MS; assay type: functional, organism-based; in short: as §2
[7] = system: Candida albicans; test: Downregulation of Glyceraldehyde-3-phosphate dehydrogenase expression in Candida albicans SC5314 at 40 uM after 24 hrs by MALDI-TOF MS; assay type: functional, organism-based; in short: as §2
[8] = system: Candida albicans; test: Downregulation of NADH:quinone oxidoreductase expression in Candida albicans SC5314 at 200 uM after 24 hrs by MALDI-TOF MS; assay type: functional, organism-based; in short: as §2
[9] = system: Candida albicans; test: Downregulation of carboxymethylenebutenolidase expression in Candida albicans SC5314 at 200 uM after 24 hrs by MALDI-TOF MS; assay type: functional, organism-based; in short: as §2
[10] = system: Candida albicans; test: Downregulation of Dihydroxy acid dehydratase expression in Candida albicans SC5314 at 200 uM after 24 hrs by MALDI-TOF MS; assay type: functional, organism-based; in short: as §2
[11] = system: Candida albicans; test: Upregulation of Putative mitochondrial aconitate hydratase expression in Candida albicans SC5314 at 40 uM after 24 hrs by MALDI-TOF MS; assay type: functional, organism-based
In short: (§3)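 SC5314 grown overnight at 30°C, 120 rpm, in yeast nitrogen base (pH 7.0) with 50 mM glucose. Cells were washed in PBS and adjusted to OD600 0.1, then treated 24 h with farnesol from a methanol dilution; controls received methanol. Proteomes of treated and untreated cells were compared by 2-D SDS-PAGE and MALDI-TOF MS, with ProFound searches of the NCBI nonredundant database. Spots changed at least 1.5-fold in three independent experiments were counted.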

[12] = system: Candida albicans; test: Upregulation of Coproporphyrinogen III oxidase expression in Candida albicans SC5314 at 40 uM after 24 hrs by MALDI-TOF MS; assay type: functional, organism-based; in short: as §2
[13] = system: Candida albicans; test: Upregulation of Branched chain amino acid transaminase expression in Candida albicans SC5314 at 40 uM after 24 hrs by MALDI-TOF MS; assay type: functional, organism-based; in short: as §2
[14] = system: Candida albicans; test: Upregulation of Alcohol dehydrogenase expression in Candida albicans SC5314 at 40 uM after 24 hrs by MALDI-TOF MS; assay type: functional, organism-based; in short: as §2
[15] = system: Candida albicans; test: Upregulation of Catalase A expression in Candida albicans SC5314 at 40 uM after 24 hrs by MALDI-TOF MS; assay type: functional, organism-based; in short: as §2
[16] = system: Candida albicans; test: Upregulation of Heat shock protein 70 expression in Candida albicans SC5314 at 40 uM after 24 hrs by MALDI-TOF MS; assay type: functional, organism-based; in short: as §2
[17] = system: Candida albicans; test: Upregulation of Alanine/arginine aminopeptidase expression in Candida albicans SC5314 at 40 uM after 24 hrs by MALDI-TOF MS; assay type: functional, organism-based; in short: as §2
[18] = system: Candida albicans; test: Upregulation of Heat shock protein 90 homologue expression in Candida albicans SC5314 at 40 uM after 24 hrs by MALDI-TOF MS; assay type: functional, organism-based; in short: as §2
[19] = system: Candida albicans; test: Upregulation of Putative mitochondrial […] expression in Candida albicans SC5314 at 200 uM after 24 hrs by MALDI-TOF MS; assay type: functional, organism-based; in short: as §3
[20] = system: Candida albicans; test: Upregulation of Heat shock protein 60 expression in Candida albicans SC5314 at 200 uM after 24 hrs by MALDI-TOF MS; assay type: functional, organism-based; in short: as §2
[21] = system: Candida albicans; test: Upregulation of Coproporphyrinogen III oxidase expression in Candida albicans SC5314 at 200 uM after 24 hrs by MALDI-TOF MS; assay type: functional, organism-based; in short: as §2
[22] = system: Candida albicans; test: Upregulation of Mitochondrial 2-enoyl thioester reductase expression in Candida albicans SC5314 at 200 uM after 24 hrs by MALDI-TOF MS; assay type: functional, organism-based; in short: as §3
[23] = system: Candida albicans; test: Upregulation of Putative aspartate aminotransferase expression in Candida albicans SC5314 at 200 uM after 24 hrs by MALDI-TOF MS; assay type: functional, organism-based; in short: as §3
[24] = system: Candida albicans; test: Induction of ROS accumulation in mitochondria of Candida albicans SC5314 at 200 uM after 3 hrs by Fluorescence analysis; assay type: functional
In short: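 Cells were exposed 3 h to 40, 100 or 200 μM farnesol, with methanol control and H2O2 positive control. Washed cells were stained 30 min in the dark with a mix of dichlorodihydrofluorescein diacetate, propidium iodide and calcofluor white, then washed and viewed by confocal microscopy. % green (ROS) cells of all cells was scored, with red (necrotic) cells scored separately.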

[25] = system: Candida albicans; test: Induction of apoptosis in Candida albicans SC5314 assessed as mitochondrial degradation at 100 uM after 3 hrs by Fluorescence analysis; assay type: functional
In short: (§4)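 Farnesol-exposed SC5314 (40, 100, 200 μM; methanol control, H2O2 positive control) stained with a MitoPT mitochondrial permeability transition dye per kit instructions. Cells imaged by confocal microscopy: red mitochondrial aggregates in healthy cells, dispersed green signal in apoptotic cells. Percentage of cells with degradation was recorded.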

[26] = system: Candida albicans; test: Induction of apoptosis in Candida albicans SC5314 assessed as mitochondrial degradation at 200 uM after 3 hrs by Fluorescence analysis; assay type: functional; in short: as §4
[27] = system: Candida albicans; test: Increase in MCA1 expression in Candida albicans SC5314 at 40 uM after 4 hrs by quantitative PCR analysis; assay type: functional
In short: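 Log-phase SC5314 cells were used, pregrown overnight at 30°C and 120 rpm in yeast nitrogen base (pH 7.0) with 50 mM glucose, washed in PBS and set to OD600 0.1. Farnesol (methanol stock) was given for 4 h, with methanol-matched untreated controls. SYBR green qPCR ran 35 cycles with 58°C annealing and a melt-curve check. MCA1 was calculated by 2^−ΔΔCT against ACT1 and RPP2B.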

[28] = system: Candida albicans; test: Increase in MCA1 expression in Candida albicans SC5314 at 5 mM after 4 hrs by quantitative PCR analysis

CC(C)=CCC/C(C)=C/CC/C(C)=C/CO [FARNESOL]
3: fold change (FC) [27]
65%: Activity [24]
<10%: Activity [1]
60%: Activity [2]
95%: Activity [26]
93%: Activity [25]
active: Activity [3] | Activity [4] | Activity [5] | Activity [6] | Activity [7] | Activity [8] | Activity [9] | Activity [10] | Activity [11] | Activity [12] | Activity [13] | Activity [14] | Activity [15] | Activity [16] | Activity [17] | Activity [18] | Activity [19] | Activity [20] | Activity [21] | Activity [22] | Activity [23] | Activity [28]
